Experimental findings from ChEMBL document CHEMBL3875207, “New derivatives of 7-chloroquinolin-4-amine with antiprotozoal activity” (Bioorg Med Chem, 2017) are described below.

Data set [1] deals with Trypanosoma brucei rhodesiense. Briefly: Antitrypanosomal activity against Trypanosoma brucei rhodesiense STIB900 bloodstream forms isolated from patient after 70 hrs by microplate alamar blue assay. Type of data set: functional. The conditions noted are these: STIB900, 70 h. In a few lines: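 MEM with 25 mM HEPES, 1 g/L extra glucose, non-essential amino acids, 0.2 mM 2-mercaptoethanol, 1 mM Na-pyruvate, 15% heat-inactivated horse serum; 4×10^3 bloodstream forms per well. Eleven 3-fold dilutions, 100 to 0.002 µg/mL; 70 h, 37°C, 5% CO2. Resazurin added, further 2-4 h; fluorescence ex 536/em 588 nm. IC50 by linear regression from sigmoidal dose-inhibition curves.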

The nature of data set [2]: Selectivity index, ratio of IC50 for rat L6 cells to IC50 for Trypanosoma brucei rhodesiense STIB900 bloodstream forms. The conditions noted are these: read-out: Ratio IC50. Type of data set: toxicity, cell-based. In a few lines:
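Ratio of L-6 cytotoxicity IC50 to T. b. rhodesiense STIB900 IC50. L-6: 4000 cells in RPMI 1640 with L-glutamine and 10% FBS, 70 h, then Alamar Blue 2 h. Trypanosomes: 4×10^3 bloodstream forms in supplemented MEM with 15% horse serum, 37°C, 5% CO2, 70 h, then Alamar Blue 2-4 h. Both read by fluorescence (ex 536/em 588 nm) over eleven 3-fold dilutions, 100 to 0.002 µg/mL.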

In data set [3] the test system is Plasmodium falciparum. Briefly: Antiplasmodial activity against chloroquine-sensitive Plasmodium falciparum NF54 infected in human RBC assessed as reduction in [3H]hypoxanthine incorporation preincubated for 48 hrs followed by [3H]hypoxanthine addition measured after 24 hrs by liquid scintillation counting method. Type of data set: functional. A digest of the protocol:
(§1)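 Erythrocytic P. falciparum in RPMI 1640 without hypoxanthine with HEPES, NaHCO3, neomycin, Albumax (5 g/L) and washed human A+ red cells at 2.5% haematocrit, 0.3% parasitaemia. Compounds from DMSO stocks (10 mg/mL) tested as eleven 3-fold dilutions, 100 to 0.002 µg/mL. Incubation at 37°C under 4% CO2/3% O2/93% N2; 3H-hypoxanthine (0.5 µCi) added at 48 h, 24 h more, scintillation counting; IC50 by linear regression from sigmoidal curves.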

A short description of data set [4]: Selectivity index, ratio of IC50 for rat L6 cells to IC50 for chloroquine-sensitive Plasmodium falciparum NF54 infected in human RBC. Type of data set: toxicity, cell-based. Particulars: read-out: Ratio IC50. In a few lines:
(§2)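 Ratio of the IC50 in rat L-6 myoblasts to the P. falciparum IC50. L-6: 4000 cells per well, RPMI 1640 with L-glutamine and 10% FBS, 70 h, Alamar Blue 2 h, fluorescence ex 536/em 588 nm. Both use eleven 3-fold dilutions, 100 to 0.002 µg/mL.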

Data set [5] concerns Plasmodium falciparum. Briefly: Antiplasmodial activity against chloroquine/pyrimethamine-resistant Plasmodium falciparum K1 infected in human RBC assessed as reduction in [3H]hypoxanthine incorporation preincubated for 48 hrs followed by [3H]hypoxanthine addition measured after 24 hrs by liquid scintillation counting method. Type of data set: functional. A digest of the protocol:
as §1

The nature of data set [6]: Selectivity index, ratio of IC50 for rat L6 cells to IC50 for chloroquine/pyrimethamine-resistant Plasmodium falciparum K1 infected in human RBC. Type of data set: toxicity, cell-based. The conditions noted are these: read-out: Ratio IC50. In a few lines: as §2
Data set [7] in a line: Cytotoxicity against rat L6 cells assessed as growth inhibition after 70 hrs by alamar blue assay. Type of data set: toxicity. In a few lines: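 4000 L-6 cells per well in RPMI 1640 with 1% L-glutamine (200 mM) and 10% FBS. Eleven 3-fold dilutions spanning 100 to 0.002 µg/mL; 70 h incubation, controls checked microscopically. Alamar Blue added for 2 h more; fluorescence ex 536/em 588 nm. IC50 by linear regression from sigmoidal dose-inhibition curves.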
On the technique in general: Resazurin is reduced to fluorescent resorufin, in cell work by metabolically active cells.

A short description of data set [8]: Resistance index, ratio of IC50 for chloroquine/pyrimethamine-resistant Plasmodium falciparum K1 infected in human RBC to IC50 for chloroquine-sensitive Plasmodium falciparum NF54 infected in human RBC. Type of data set: functional. In a few lines:
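Resistance index is the ratio of the IC50 against K1 to the IC50 against NF54. Both IC50s come from the 3H-hypoxanthine incorporation assay run in parallel on the two strains.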

One may read the IC50 as the concentration needed to halve the response being measured. On to `CN1CCN(CCCNc2ccnc3cc(Cl)ccc23)CC1`, for which the IC50 turned out to be 1.14 µM in data set [1], 0.0031 µM in the data set on Plasmodium falciparum [3] and 0.031 µM in the data set on Plasmodium falciparum [5]. For the same compound, the selectivity ratio turned out to be 15.9 in data set [2], 5860 in data set [4] and 586 in data set [6]. In data set [7], the IC50 at 70 h is 18.2 µM. In addition, in data set [8], the Ratio IC50 turned out to be 10.
With `CCCN(CCC)CC(=O)NCCNc1ccnc2cc(Cl)ccc12`, the IC50 turned out to be 0.94 µM in data set [1], 0.014 µM with Plasmodium falciparum [3] and 0.03 µM in the data set on Plasmodium falciparum [5]. Also, the figures for the selectivity ratio in data set [2], in data set [4] and in data set [6] were 23.4, 1570 and 732, respectively. Further, the IC50 at 70 h in data set [7] amounted to 22 µM. For the same compound, the Ratio IC50 in data set [8] worked out at 2.14.
On to `CCCN(CCC)CCN1CCN(c2ccnc3cc(Cl)ccc23)CC1`, for which the IC50 in data set [1] amounted to 1.07 µM; in the data set on Plasmodium falciparum [3], 0.11 µM; in the data set with Plasmodium falciparum [5] it was 0.088 µM. The selectivity ratio is 53.1 in data set [2], 517 in data set [4] and 646 in data set [6]. For the same compound, in data set [7], the IC50 at 70 h turned out to be 56.8 µM. Further, the Ratio IC50 in data set [8] was 0.8.
Consider `CCN(CC)CCCC(C)Nc1ccnc2cc(Cl)ccc12` (centres undefined) [CHLOROQUINE], for which, in data set [7], the IC50 at 70 h was 90.9 µM.
For `CN1CCN(CC(=O)NCCNc2ccnc3cc(Cl)ccc23)CC1`, the IC50 in data set [1] is 18.3 µM; in the data set with Plasmodium falciparum [3], 0.036 µM; in the data set with Plasmodium falciparum [5] it was 2.87 µM. Also, the selectivity ratio was determined as 2.08 in data set [2], 1060 in data set [4] and 13.3 in data set [6]. Also, in data set [7], the IC50 at 70 h came to 38.1 µM. Moreover, the Ratio IC50 in data set [8] is 79.7.
For the compound `O=C(CN1CCCCC1)NCCNc1ccnc2cc(Cl)ccc12`, the IC50 in data set [1] came to 1.28 µM; in the data set on Plasmodium falciparum [3] it was 0.011 µM; in the data set on Plasmodium falciparum [5], 0.092 µM. For the same compound, the selectivity ratio in data set [2] was 18.5; in data set [4], 2160; in data set [6], 258. In addition, the IC50 at 70 h in data set [7] stood at 23.7 µM. In addition, the Ratio IC50 in data set [8] amounted to 8.36.
Turning to `O=C(CN1CCCCCC1)NCCNc1ccnc2cc(Cl)ccc12`, the IC50 in data set [1] was 0.28 µM; in the data set with Plasmodium falciparum [3], 0.011 µM; in the data set with Plasmodium falciparum [5], 0.055 µM. Also, the selectivity ratio is 50.8 in data set [2], 1290 in data set [4] and 258 in data set [6]. Further, in data set [7], the IC50 at 70 h is 14.2 µM. In data set [8], the Ratio IC50 is 5.
For `CN1CCN(CC(=O)N2CCN(c3ccnc4cc(Cl)ccc34)CC2)CC1`, the IC50 in data set [1] amounted to 2.02 µM; with Plasmodium falciparum [3], 0.14 µM; in the data set with Plasmodium falciparum [5], 0.28 µM. Also, the selectivity ratio in data set [2] amounted to 39.5; in data set [4], 570; in data set [6], 285. In data set [7], the IC50 at 70 h was 79.8 µM. In data set [8], the Ratio IC50 turned out to be 2.
In the case of `Clc1ccc2c(NCCNCCN3CCCCCC3)ccnc2c1`, the IC50 in data set [1] stood at 1.28 µM; with Plasmodium falciparum [3], 0.011 µM; with Plasmodium falciparum [5], 0.066 µM. Also, the selectivity ratio in data set [2] came to 59.5; in data set [4], 6920; in data set [6] it was 1150. In data set [7], the IC50 at 70 h is 76.1 µM. Further, in data set [8], the Ratio IC50 amounted to 6.
For the compound `Clc1ccc2c(NCCCN3CCCCCC3)ccnc2c1`, the IC50 in data set [1] came out at 0.78 µM; with Plasmodium falciparum [3] it was 0.0063 µM; in the data set with Plasmodium falciparum [5] it was 0.038 µM. The selectivity ratio in data set [2] was found to be 25.6; in data set [4] it was 3170; in data set [6] it was 525. In data set [7], the IC50 at 70 h is 19.9 µM. Also, the Ratio IC50 in data set [8] amounted to 6.03.
For the compound `Nc1nc(N)nc(Nc2ccc([As]3SCC(CO)S3)cc2)n1` (centres undefined) [MELARSOPROL], the selectivity ratio in data set [2] worked out at 778. The IC50 at 70 h in data set [7] was 7.78 µM.
With `COc1cc([C@@H]2c3cc4c(cc3[C@H](O)[C@H]3COC(=O)[C@H]23)OCO4)cc(OC)c1OC` [PODOFILOX], the IC50 at 70 h in data set [7] was 0.012 µM.
Regarding `O=C(CN1CCCC1)NCCNc1ccnc2cc(Cl)ccc12`, the IC50 is 0.74 µM in data set [1], 0.018 µM with Plasmodium falciparum [3] and 0.075 µM in the data set with Plasmodium falciparum [5]. Besides, the values for the selectivity ratio in data set [2], in data set [4] and in data set [6] were 62.7, 2580 and 618, respectively. In addition, in data set [7], the IC50 at 70 h is 46.4 µM. Also, the Ratio IC50 in data set [8] worked out at 4.17.
On to `CCCN(CCC)CCNc1ccnc2cc(Cl)ccc12`, for which the IC50 stood at 0.14 µM in data set [1], 0.0033 µM in the data set with Plasmodium falciparum [3] and 0.0098 µM in the data set with Plasmodium falciparum [5]. Moreover, the selectivity ratio in data set [2] is 107; in data set [4], 4530; in data set [6], 1520. Further, the IC50 at 70 h in data set [7] was determined as 14.9 µM. Moreover, the Ratio IC50 in data set [8] is 2.97.
Regarding `CN1CCN(CCNc2ccnc3cc(Cl)ccc23)CC1`, the IC50 in data set [1] is 0.69 µM; in the data set on Plasmodium falciparum [3], 0.0066 µM; with Plasmodium falciparum [5], 0.036 µM. Further, the results for the selectivity ratio in data set [2], in data set [4] and in data set [6] were 24.2, 2540 and 465, respectively. Moreover, the IC50 at 70 h in data set [7] was 16.7 µM. For the same compound, the Ratio IC50 in data set [8] turned out to be 5.45.
For the compound `Clc1ccc2c(N3CCN(CCN4CCCCCC4)CC3)ccnc2c1`, the IC50 in data set [1] amounted to 1.61 µM; in the data set on Plasmodium falciparum [3], 0.07 µM; with Plasmodium falciparum [5] it was 0.075 µM. Moreover, the selectivity ratio in data set [2] came out at 15.8; in data set [4], 362; in data set [6] it was 338. The IC50 at 70 h in data set [7] came out at 25.4 µM. The Ratio IC50 in data set [8] came to 1.07.
For `CCCN(CCC)CC(=O)N1CCN(c2ccnc3cc(Cl)ccc23)CC1`, the IC50 in data set [1] was found to be 1.46 µM; in the data set with Plasmodium falciparum [3], 0.23 µM; in the data set with Plasmodium falciparum [5], 0.31 µM. Moreover, the figures for the selectivity ratio in data set [2], in data set [4] and in data set [6] were 48.3, 306 and 227, respectively. The IC50 at 70 h in data set [7] is 70.5 µM. In data set [8], the Ratio IC50 is 1.35.
Consider `Clc1ccc2c(NCCN3CCCCCC3)ccnc2c1`, for which the IC50 came to 0.59 µM in data set [1], 0.0033 µM in the data set with Plasmodium falciparum [3] and 0.016 µM with Plasmodium falciparum [5]. In addition, the selectivity ratio in data set [2] was 22.4; in data set [4], 4010; in data set [6] it was 827. Besides, the IC50 at 70 h in data set [7] is 13.2 µM. Also, the Ratio IC50 in data set [8] was determined as 4.85.
